# Published values from different studies.
# Lines come from different studies, so protocols differ.
# Target: Proto-oncogene tyrosine-protein kinase Src (SRC, Homo sapiens, UniProt P12931)
SMILES,observed,action,method,tested at,quantity,value
C=CC(=O)N1CCC([C@@H]2CCNc3c(C(N)=O)c(-c4ccc(Oc5ccccc5)cc4)nn32)CC1,enzyme activity,inhibitor,,1 µM,inhibition,42%
C[C@H]1CC[C@H](n2c3cnccc3c3cnc(Nc4ccc5c(n4)CCN(C(=O)CO)C5)nc32)CC1,cell-free assay,,competition with immobilised ligand,1 µM,remaining binding,65%
Cc1cc(O)c(-c2ccc([C@@H](C)CN(C)C)cc2)c2c1[nH]c(=O)c1sccc12,enzyme activity,inhibitor,,0.1 µM,inhibition,-1.37%
N#Cc1ccc(NC(=O)Nc2ccccc2)cc1,cell-free assay,,competition with immobilised ligand,25 µM,remaining binding,100%
Cc1cc2c(C(N)=O)c(N)n(-c3c(C)ccc(O)c3C)c2nc1C,enzyme activity,inhibitor,TR-FRET,3.333 µM,inhibition,100%
C#Cc1cc(-c2cc(Nc3nc(N[C@@H](C)c4ccc(F)cn4)ncc3Cl)n[nH]2)ccc1C=O,enzyme activity,inhibitor,,0.2 µM,inhibition,37.7%
CCCCC(=O)Nc1ccc(-c2ccc3ncn(CCC)c(=O)c3c2)cn1,binding,,competition with immobilised ligand,0.5 µM,remaining binding,97%
CO[C@@H]1[C@H](N(C)C(=O)c2ccccc2)C[C@H]2O[C@]1(C)n1c3ccccc3c3c4c(c5c6ccccc6n2c5c31)C(=O)NC4,enzyme activity,inhibitor,,1 µM,inhibition,31%
Cc1ccc(NC(=O)c2ccnc(C(F)(F)F)c2)cc1-c1cc(OCCO)nc(N2CCOCC2)c1,binding,,competition with immobilised ligand,1 µM,remaining binding,100%
COc1ccc2oc(-c3ccc4nc(N)oc4c3)c/c(=N\c3ccccc3NC(=O)CCN)c2c1,binding,,,1 µM,remaining binding,72%
